The values that follow come from ChEMBL document CHEMBL1147647, “Second generation, orally active, antimalarial, artemisinin-derived trioxane dimers with high stability, efficacy, and anticancer activity” (J Med Chem, 2006).

Active and inactive are the calls of the source. No cut-off for these calls is given here.

Assay [1] has as its system Plasmodium falciparum. Nature of the assay: Antimalarial activity against chloroquine-sensitive Plasmodium falciparum NF54 in mice (Mus musculus) by peroral dose. The class given is functional. Particulars: NF54, po. The procedure, abridged: (§1)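 In mice, a single dose of 3, 10 or 30 mg/kg was given orally or subcutaneously. ED50 in mg/kg was derived from these doses following a published protocol.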

Assay [2] has as its system Plasmodium falciparum. Nature of the assay: Antimalarial activity against chloroquine-sensitive Plasmodium falciparum NF54 in mice (Mus musculus) by subcutaneous dose. It counts as functional. Particulars: NF54, sc. The essentials: as §1
Assay [3] deals with Plasmodium falciparum. Nature of the assay: Antimalarial activity against chloroquine-sensitive Plasmodium falciparum NF54. It counts as functional, organism-based.
In the next assay the test system is HeLa. Nature of the assay: Antiproliferative activity against HeLa cell line. It counts as functional, cell-based. Particulars: Homo sapiens. The procedure, abridged:
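HeLa human cervical cancer cells were tested in vitro with an XTT tetrazolium colorimetric proliferation assay, using a modified version of a reported protocol. IC50 was determined.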

The subject of a further assay is HOP-92. Nature of the assay: Antiproliferative activity against HOP92 cell line. It counts as functional, cell-based. Particulars: Homo sapiens. The procedure, abridged: (§2)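 Growth inhibition was tested in vitro across the NCI Developmental Therapeutics Program 60-line human cancer panel at nanomolar to micromolar concentrations.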
In another assay the test system is SK-MEL-5. Nature of the assay: Antiproliferative activity against SK-MEL-5 cell line. The class given is functional, cell-based. Particulars: Homo sapiens. The essentials:
as §2

A further assay concerns BT-549. Nature of the assay: Antiproliferative activity against BT549 cell line. The class given is functional, cell-based. Particulars: Homo sapiens. The procedure, abridged:
as §2

`C[C@H]1[C@H](OC(=O)CCC(=O)[O-])O[C@@H]2O[C@@]3(C)CC[C@H]4[C@H](C)CC[C@@H]1[C@@]24OO3.[Na+]` [SODIUM ARESUNATE]: the ED50 – broadly, the dose that gives a 50% effect, or the effect in half of the subjects – was 4 mg/kg in the assay on Plasmodium falciparum [1] and 2.2 mg/kg with Plasmodium falciparum [2].
As to `C[C@H]1[C@@H](Cc2cc(C(=O)O)c(C(=O)O)cc2C[C@H]2O[C@@H]3O[C@]4(C)CC[C@H]5[C@H](C)CC[C@@H]([C@H]2C)[C@@]35OO4)O[C@@H]2O[C@]3(C)CC[C@H]4[C@H](C)CC[C@@H]1[C@@]24OO3`, the IC50 (in general, the concentration that gives 50% inhibition) with Plasmodium falciparum [3] was determined as 360 nM. This lies in the sub-micromolar range.
For the molecule `C[C@H]1[C@@H](Cc2cc(CO)c(CO)cc2C[C@H]2O[C@@H]3O[C@]4(C)CC[C@H]5[C@H](C)CC[C@@H]([C@H]2C)[C@@]35OO4)O[C@@H]2O[C@]3(C)CC[C@H]4[C@H](C)CC[C@@H]1[C@@]24OO3`, the IC50 in the assay with HeLa is 46.5 nM; in the assay with Plasmodium falciparum [3], 0.77 nM. Also, the ED50 with Plasmodium falciparum [1] turned out to be 2.6 mg/kg; in the assay on Plasmodium falciparum [2], 0.06 mg/kg.
In turn, `C[C@@H]1CC[C@H]2[C@@H](C)C(=O)O[C@@H]3O[C@@]4(C)CC[C@@H]1[C@]32OO4` [ARTEMISININ] displayed an IC50 in the assay with Plasmodium falciparum [3] of 6.6 nM.
The molecule `C=C(C[C@H]1O[C@@H]2O[C@]3(C)CC[C@H]4[C@H](C)CC[C@@H]([C@H]1C)[C@@]24OO3)C(=C)C[C@H]1O[C@@H]2O[C@]3(C)CC[C@H]4[C@H](C)CC[C@@H]([C@H]1C)[C@@]24OO3` registered an IC50 in the assay on Plasmodium falciparum [3] of 2.9 nM. Against the preceding molecule, the IC50 is about 2.3-fold lower.
Molecule `C[C@H]1[C@@H](Cc2cc3c(cc2C[C@H]2O[C@@H]4O[C@]5(C)CC[C@H]6[C@H](C)CC[C@@H]([C@H]2C)[C@@]46OO5)COP(=O)(Oc2ccccc2)OC3)O[C@@H]2O[C@]3(C)CC[C@H]4[C@H](C)CC[C@@H]1[C@@]24OO3` (some centres not stated) displayed an IC50 in the assay with Plasmodium falciparum [3] of 3.7 nM.
Consider `CCOP(=O)(OCC)OCc1cc(C[C@H]2O[C@@H]3O[C@]4(C)CC[C@H]5[C@H](C)CC[C@@H]([C@H]2C)[C@@]35OO4)c(C[C@H]2O[C@@H]3O[C@]4(C)CC[C@H]5[C@H](C)CC[C@@H]([C@H]2C)[C@@]35OO4)cc1COP(=O)(OCC)OCC`, for which the IC50 with Plasmodium falciparum [3] was 3 nM. This IC50 and that of the molecule before are within 1.5-fold of each other.
Regarding `COC(=O)c1cc(C[C@H]2O[C@@H]3O[C@]4(C)CC[C@H]5[C@H](C)CC[C@@H]([C@H]2C)[C@@]35OO4)c(C[C@H]2O[C@@H]3O[C@]4(C)CC[C@H]5[C@H](C)CC[C@@H]([C@H]2C)[C@@]35OO4)cc1C(=O)OC`, the IC50 with HeLa was 500 nM; in the assay on Plasmodium falciparum [3], 1.6 nM. The outcome in the assay with HOP-92, with SK-MEL-5 and in the assay with BT-549 was Active. Also, the ED50 in the assay with Plasmodium falciparum [2] was found to be 0.71 mg/kg.
